FN deposit inh – fibronectin deposition inhibition | inhibition, % at 12.6 µM | hit rate 0.086% among 350,000 | AH1F fibroblasts, Alexa488-fibronectin deposition fluorescence, overnight;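 active means mean inhibition across replicates of 30% or more, regardless of how many single replicates reach that level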;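 further: positive control wells lacked labelled fibronectin entirely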
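Schedule: 1 h cell adhesion before compound, then overnight fibronectin incubation; test system: AH1F fibroblast monolayer depositing Alexa488-labelled fibronectin into matrix; quantity: 10000 AH1F cells per well; probe or stimulus: fluorescent fibronectin at 24 nM final; signal: fluorescence, ex 485 nm, em 525 nm; evaluation: percent inhibition as loss of matrix-bound fibronectin fluorescence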
PfHsp90 yeast 2 – reduces growth (ATP signal) of yeast expressing P. falciparum Hsp90; S. cerevisiae expressing PfHsp90, BacTiter-Glo ATP, 48 h; yeast lacking PDR1 and PDR3 efflux regulators; inhibition, % at 9.4 µM; hit rate 0.32% among 310,000;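 active means every replicate shows inhibition above about 80%, whatever the replicate mean, limit read from the data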;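 further: 0% = DMSO neutral controls and 100% = 20 µM radicicol positive controls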
PglD inh – blocks C. jejuni PglD acetyltransferase activity. purified PglD enzyme, DTNB colorimetric CoA detection. AID 602405. inhibition, % at 12.5 µM. hit rate 0.098% among 360,000; in the data active means inhibition above about 16%, passing the limit was not always enough
CSC inhib – blocks cancer stem cells; cancer stem cell-like cells viability, luminescence; inhibition, % at 7.5 µM; hit rate 1.1% among 300,000; in the data active means inhibition above about 75%; tested in HMLE shEcad cells
SKKanGAS inh – SKKanGAS growth inhibition | hit rate 1.3% among 300,000 | S. pyogenes SKKanGAS, kanamycin growth, BacTiter-Glo, 6 h | inhibition, % at 7.5 µM;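 active means mean replicate score, as percent of positive control median, at least 50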;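 further: strain carries kanamycin resistance gene driven by streptokinase promoter and grows in 40 µg/ml kanamycin; loss of luminescence reflects streptokinase promoter inhibition or plain growth inhibition; 0% = median of DMSO wells and 100% = positive control at its reference dose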
Rtt109 HAT inh – inhibitors of Candida albicans Rtt109/Vps75 histone acetyltransferase. Q5AAJ8. purified Rtt109/Vps75, ThioGlo CoA-SH fluorescence, 4 h. inhibition, % at 34.9 µM. hit rate 0.16% among 330,000. AID 540336;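 active means inhibition of at least 50% in every replicate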
Target sequence (Q5AAJ8 whole entry, looked up): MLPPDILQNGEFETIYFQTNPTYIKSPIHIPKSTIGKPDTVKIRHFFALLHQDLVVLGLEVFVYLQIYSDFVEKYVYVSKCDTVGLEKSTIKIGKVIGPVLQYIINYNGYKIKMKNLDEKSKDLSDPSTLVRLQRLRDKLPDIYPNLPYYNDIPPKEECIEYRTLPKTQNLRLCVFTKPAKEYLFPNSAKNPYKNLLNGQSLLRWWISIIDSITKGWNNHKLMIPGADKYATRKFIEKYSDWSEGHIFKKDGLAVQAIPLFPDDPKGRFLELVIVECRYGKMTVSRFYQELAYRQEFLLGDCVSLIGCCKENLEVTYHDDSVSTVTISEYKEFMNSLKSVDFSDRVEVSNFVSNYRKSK
* hit, by the source's call; . = no result given. Only some compounds are listed: those with a hit (about 1.7% of all), similar ones and a draw of the others.

SMILES	FN deposit inh	PfHsp90 yeast 2	PglD inh	CSC inhib	SKKanGAS inh	Rtt109 HAT inh
COC(=O)CSc1nc(N)c2c3c(sc2n1)CCCC3	.	-10.0	0.1	-7.6	-4.1	-5.9
CC(=O)Nc1ccc(NC2=C(Cl)C(=O)c3ccccc3C2=O)cc1	.	.	.	.	28.1	.
CC(C)NC(=O)Nc1ccc2c(c1)CC(=O)N([C@H](C)CO)C[C@H](C)[C@H](CN(C)S(=O)(=O)c1cccs1)O2	-1.0	.	1.1	.	.	.
O=C(C[C@@H]1CC[C@@H](NC(=O)CCN2CCCCC2)[C@@H](CO)O1)Nc1nccs1	4.9	.	9.0	.	.	.
Oc1c(Br)cc(Br)c2cccnc12	16.5	107.0*	-4.2	.	.	-8.6
CCOC(=O)c1ccc(Nc2nc(C)nc3c2nnn3Cc2ccccc2)cc1	-5.5	-30.4	-1.8	8.3	53.0*	4.1
N#Cc1ccccc1CN1C(=O)S/C(=C/c2cccn2-c2ccc(C(=O)O)cc2)C1=O	.	-13.8	.	-10.7	56.5*	14.1
Cc1cccc(NC(=O)c2cc3n(n2)C(C(F)(F)F)CC(c2ccc4c(c2)OCO4)N3)c1 (centres undefined)	-5.1	-16.3	.	-1.1	49.9*	1.2
COC(=O)c1ccc(COc2ccccc2/C=C(\C#N)C(=O)Nc2ccc(C)cc2C)cc1	-3.8	-2.2	.	21.6	-4.3	2.5
CO[C@@H]1CN(C)C(=O)c2ccc(NC(=O)Nc3c(C)noc3C)cc2OC[C@@H](C)NC[C@@H]1C	-8.4	.	2.7	.	.	.
C[C@@H]1CN([C@H](C)CO)C(=O)c2cccc(NC(=O)c3ccncc3)c2O[C@H]1CN(C)S(=O)(=O)c1cccs1	.	.	3.5	.	.	.
CO[C@H](CN(C)C(=O)c1ccccc1F)[C@@H](C)CN([C@H](C)CO)S(=O)(=O)c1ccc(Cl)cc1	0.7	.	7.3	.	.	.
COc1ccc(-c2nc3cnccn3c2NCc2ccccc2)cc1SC1CCCCC1	.	6.8	2.3	42.7	54.8*	-11.7
C[C@H](CO)N1C[C@H](C)[C@@H](CN(C)Cc2ccc(-c3ccccc3)cc2)Oc2ccc(NC(=O)CCCN(C)C)cc2C1=O	-3.7	.	-1.0	.	.	.
Cc1ccc(S(=O)(=O)N(C)C[C@H]2OCCCC[C@H](C)Oc3ccc(NC(=O)CCC(F)(F)F)cc3C(=O)N([C@@H](C)CO)C[C@H]2C)cc1	-11.6	.	-6.0	.	.	.
Cc1cc(NCc2ccccc2)n2ncc(-c3ccccc3)c2n1	7.3	33.0	0.1	48.4	11.3	-3.1
CCOC(=O)/C(=N\O)C1=NC(C)(C)Cc2ccccc21	1.8	3.5	.	-18.4	-2.1	22.5
CC1CCc2c(sc3nc(C(C)(C)C)nc(N4CCN(C(=O)CCl)CC4)c23)C1 (centres undefined)	-5.6	59.2	-3.8	63.4	69.7*	-0.7
O=C(O)C(c1ccccc1)N1C(=O)/C(=C\c2ccc(-c3ccccc3Cl)o2)SC1=S (centres undefined)	2.6	-16.9	-2.4	.	102.0*	-0.5
O=C(Nc1nc(-c2cccs2)cs1)c1ccc([N+](=O)[O-])o1	-3.6	84.5*	4.2	90.2*	.	9.9
CC(C)[C@@H]1CC=CC[C@H](C)Oc2ccccc2C(=O)N(C)[C@@H](C)C(=O)N1 (mixture of isomers)	-11.7	.	.	.	.	.
CCCNC(=O)Nc1ccc2c(c1)C(=O)N(C)C[C@H](OC)[C@H](C)CN(Cc1ccccc1)[C@@H](C)CO2	-1.0	.	.	.	.	.
CCCCCn1c(=O)c(C(=O)c2ccccc2)nc2ccccc21	1.3	.	3.6	-6.4	27.0	-12.8
Cc1ccc(-n2sc3ccccc3c2=O)cc1S(=O)(=O)N1CCCCC1	27.3	106.4*	22.1*	0.1	90.0*	9.1
C[C@@H]1CN(C)C(=O)c2cccnc2O[C@H]1CN(C)S(C)(=O)=O	1.8	.	.	.	.	.
SMILES	FN deposit inh	PfHsp90 yeast 2	PglD inh	CSC inhib	SKKanGAS inh	Rtt109 HAT inh
CCc1ccc(C(=O)Nc2nc3ccccc3[nH]2)cc1	16.7	8.3	-3.5	31.0	63.0*	-9.2
O=C(C[C@H]1CC[C@@H]2[C@H](COC[C@@H](O)CN2C(=O)Nc2ccc(Cl)cc2)O1)N1CCCCC1	0.0	.	-3.3	.	.	.
O=[N+]([O-])c1ccc(S(=O)(=O)Nc2ccc(-c3csc(-c4ccccc4)n3)cc2)cc1	.	.	.	100.3*	66.5*	.
Cc1cc(NC(=O)CCN2C(=O)C3C4CCC(C4)C3C2=O)c(C)cc1Br (centres undefined)	1.3	.	1.1	-5.3	2.7	16.0
CCC(C)Nc1nc(-c2cccc(OC)c2O)nc2ccccc12 (centres undefined)	7.2	-36.4	-4.8	60.4	6.8	7.9
COc1ccc(/C=N/NC(=O)c2ccc(CSc3nc(C)cc(C)n3)cc2)cc1O	-3.3	0.9	.	24.9	-1.6	0.4
CCC(=O)N(C)C[C@@H]1Oc2ncc(-c3ccccc3F)cc2C(=O)N([C@H](C)CO)C[C@H]1C	-4.8	.	37.3	.	.	.
Cc1ccc(S(=O)(=O)N(C)C[C@H]2Oc3ccc(NC(=O)NC4CCCCC4)cc3C(=O)N([C@@H](C)CO)C[C@@H]2C)cc1	.	.	-0.2	.	.	.
Cc1[nH]c2ccccc2c1/C=N/Nc1nc2ccccc2[nH]1	20.5	1.4	-5.1	43.8	61.2*	49.1
C[C@H](CO)N1C[C@H](C)[C@@H](CN(C)S(=O)(=O)c2ccccc2)Oc2ccc(NC(=O)Nc3ccc(C(F)(F)F)cc3)cc2C1=O	-1.8	13.5	3.8	102.2*	.	9.0
Oc1c(Br)cc(Br)cc1C=Nc1cccnc1	1.0	100.8*	-7.2	41.7	39.3	-4.7
Clc1ccc2[nH]c3c(c2c1)CCc1cn[nH]c1-3	.	110.2*	-1.9	24.6	38.7	37.4
CCc1nnc(NS(=O)(=O)c2ccc(NCc3cc(Cl)ccc3O)cc2)s1	5.2	-28.1	-1.4	.	11.0	6.0
CC(=O)NC[C@@H]1[C@@H](c2ccc(-c3cccnc3)cc2)[C@@H](CO)N1C(=O)C1CC1	.	.	2.4	.	.	.
C/C(=N\Nc1nc2ccc(Cl)cc2o1)c1ccccc1	1.2	.	8.0	4.5	67.6*	.
C[C@H]1CN([C@@H](C)CO)S(=O)(=O)c2ccc(-c3cccc(C#N)c3)cc2O[C@@H]1CN(C)C(=O)Nc1cc(F)ccc1F	.	.	-2.7	.	.	.
Cc1ccccc1OCCCc1c(C)n[nH]c1C	-4.6	-59.0	.	-12.7	64.5*	1.5
COC(=O)c1c(NC(=O)COc2ccc(Cl)cc2)sc2c1CC(C)(C)NC2(C)C	.	7.0	-1.9	10.1	67.6*	-5.1
C[C@@H]1CN([C@H](C)CO)C(=O)Cc2cc(NC(=O)Cc3ccccc3)ccc2O[C@@H]1CN(C)S(=O)(=O)c1cccs1	4.1	.	1.1	.	.	.
COc1ccc(-c2csc(-c3ccc(O)cc3)n2)cc1	26.5	-8.0	.	89.9*	17.7	-5.1
O=C(C[C@@H]1CC[C@H]2[C@@H](COC[C@@H](O)CN2C(=O)c2ccc(F)cc2)O1)NCc1cccc(F)c1	-11.8	.	2.0	.	.	.
CCOC(=O)C1=C(c2ccccc2)NC(=O)NC1c1ccc(O)c(Cl)c1 (centres undefined)	48.2*	3.2	2.8	7.8	-2.5	-2.2
